The list is not random: actives were taken first. Their share in the collection is about 5.9%.
T cruzi growth-1 = blocks T. cruzi growth in NIH3T3 culture; T. cruzi beta-gal in NIH3T3, GalScreen luminescence, 90 h; inhibition, % at 8.34 µM; 5.9% of 77,000 active;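 active means mean inhibition above about 93%, with at least 55% of replicates each passing it, limit read from the data, passing the limit was not always enough; inconclusive means only one of those two conditions holds; inactive means neither condition holds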
IDH1 R132H inh = IDH1 R132H (human) inhibition; O75874; IDH1 R132H reductase, diaphorase/resazurin fluorescence, 60 min; inhibition, % at 10 µM; 0.18% of 70,000 active; in the data active means inhibition above about 34%; inconclusive means no clear call, values can overlap the other calls; inactive means below about 11%;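 further: 0% = DMSO and 100% = no enzyme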
Target sequence (O75874 whole entry R132H): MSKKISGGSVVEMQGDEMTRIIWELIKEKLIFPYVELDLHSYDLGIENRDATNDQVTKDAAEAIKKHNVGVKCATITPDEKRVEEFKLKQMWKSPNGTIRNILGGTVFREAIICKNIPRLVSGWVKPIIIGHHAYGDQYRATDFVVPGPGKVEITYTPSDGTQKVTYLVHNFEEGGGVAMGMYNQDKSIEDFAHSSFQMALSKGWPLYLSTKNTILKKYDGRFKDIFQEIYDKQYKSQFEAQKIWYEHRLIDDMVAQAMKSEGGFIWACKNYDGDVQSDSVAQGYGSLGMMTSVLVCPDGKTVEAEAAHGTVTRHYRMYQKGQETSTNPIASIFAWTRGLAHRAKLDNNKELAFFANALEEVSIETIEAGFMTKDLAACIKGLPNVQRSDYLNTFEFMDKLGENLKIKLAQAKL
GASC1 inh = inhibitors of human demethylase GASC-1 KDM4C; Q9H3R0; GST-KDM4C 2-372, H3K9me3 peptide, LANCE TR-FRET; 0.15% of 96,000 active; inhibition, % at 12.5 µM;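 active means mean replicate inhibition above about 25%, with at least 55% of replicates also reaching it, limit read from the data, passing the limit was not always enough; inconclusive means only one of those two conditions met; inactive means neither condition met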
Target sequence (Q9H3R0 2-372 limits assumed): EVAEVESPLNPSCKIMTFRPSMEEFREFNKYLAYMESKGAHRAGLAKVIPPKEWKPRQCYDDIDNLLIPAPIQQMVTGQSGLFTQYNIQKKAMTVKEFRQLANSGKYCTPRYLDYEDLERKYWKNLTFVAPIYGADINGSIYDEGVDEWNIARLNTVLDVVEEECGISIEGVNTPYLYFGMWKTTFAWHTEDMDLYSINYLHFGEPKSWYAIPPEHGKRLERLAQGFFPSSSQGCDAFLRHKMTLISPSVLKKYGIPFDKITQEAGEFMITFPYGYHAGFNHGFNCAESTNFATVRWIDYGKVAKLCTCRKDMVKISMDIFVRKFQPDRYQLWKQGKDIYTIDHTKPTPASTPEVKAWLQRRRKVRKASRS
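Compound: one test concentration per compound; Material: GST-GASC-1 enzyme fragment 2-372; Amount: GASC-1 enzyme at 10 nM final in reaction; Also added: H3K9me3 peptide substrate, Fe(II), 2-oxoglutarate; Technique: LANCE TR-FRET; Times: 30 min demethylation and 1 h detection at room temperature.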
Pf Dd2 inh = P. falciparum Dd2 growth inhibition. SYBR Green, 72 h; active compounds read low. activity change, % at 10 µM. 2.3% of 94,000 active. AID 1159554; in the data active means activity change below about -80%; inconclusive means no clear call, values can overlap the other calls
T cruzi growth-2 = inhibitors of T. cruzi proliferation. shares compounds with T cruzi growth-1. T. cruzi beta-gal in NIH3T3, GalScreen luminescence, 90 h. inhibition, % at 8.35 µM. 72% of 5,600 active;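 active means mean replicate inhibition above about 95% and at least 55% of replicates individually reaching it, limit read from the data; inconclusive means only one of the two criteria is met; inactive means neither criterion is met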
T cruzi growth-3 = inhibitors of T. cruzi proliferation. shares compounds with T cruzi growth-1. T. cruzi beta-gal in NIH3T3, GalScreen luminescence, 90 h. inhibition, % at 2.09 µM. 21% of 5,600 active. AID 651740;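 active means mean inhibition above about 95%, with at least 55% of replicates also reaching it, limit read from the data; inconclusive means meets just one of the two conditions; inactive means meets neither condition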;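 further: plate controls were neutral control median for no effect and positive control median for full effect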
3T3 cytotox = kills mouse NIH/3T3 fibroblasts. shares compounds with T cruzi growth-1. NIH/3T3 viability, CellTiter-Glo ATP luminescence, 90 h. cytotoxicity (signal decrease), % at 8.35 µM. 14% of 5,600 active;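 active means mean signal decrease across replicates above about 35% based on untreated-well scatter, with enough replicates individually passing, limit read from the data; inconclusive means no rule stated though some were filed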;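 further: 0% = median of neutral control wells and 100% = median of positive control wells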
NIH3T3 tox 2 = kills mouse NIH/3T3 fibroblasts; 56% of 5,600 active; NIH/3T3 viability, CellTiter-Glo ATP luminescence, 90 h; shares compounds with T cruzi growth-1; inhibition, % at 24.9 µM;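 active means mean loss of cell viability signal at or above a set limit, and enough replicates individually reaching it; inconclusive means meets only the mean limit or only the replicate share; inactive means meets neither condition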;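 further: 0% = median of neutral control wells and 100% = median of positive control wells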
Active calls of the source: *; ? = inconclusive; nt = not tested or not shown.

SMILES | T cruzi growth-1 | IDH1 R132H inh | GASC1 inh | Pf Dd2 inh | T cruzi growth-2 | T cruzi growth-3 | 3T3 cytotox | NIH3T3 tox 2
C[C@@H]1CN([C@@H](C)CO)S(=O)(=O)c2ccc(-c3ccccc3)cc2O[C@H]1CN(C)C(=O)C1CCCCC1 | ? | nt | -2 | -50 | 97* | 53 | 34 | 0
O=C(NCc1ccc(F)cc1)[C@H]1[C@H](CO)[C@H]2Cn3c(ccc(C4=CCCCC4)c3=O)[C@@H]1N2 | -132 | nt | -3 | nt | nt | nt | nt | nt
COc1ccc(CSCC(N)C(=O)O)cc1Br (stereo unspecified) | nt | 0 | nt | nt | nt | nt | nt | nt
C[C@@H]1CCCCO[C@@H](CN(C)C(=O)C2CCCCC2)[C@@H](C)CN([C@@H](C)CO)C(=O)c2cc(NC(=O)Nc3cccc4ccccc34)ccc2O1 | 110* | nt | 1 | -89* | 106* | 65 | -9 | -27
C[C@@H]1CN([C@H](C)CO)C(=O)c2cccc(NC(=O)c3nc4ccccc4s3)c2O[C@H]1CN(C)Cc1ccc(C(=O)Nc2ccccc2N)cc1 | 104* | nt | 3 | -92* | 108* | 77 | -12 | 33*
C[C@@H]1CN([C@H](C)CO)C(=O)Cc2cc(N(C)C)ccc2O[C@@H]1CN(C)Cc1ccc(Oc2ccccc2)cc1 | 40 | 1 | 1 | 1 | nt | nt | nt | nt
C[C@@H]1CN([C@H](C)CO)S(=O)(=O)c2ccc(C#Cc3ccc(F)cc3)cc2O[C@@H]1CN(C)S(=O)(=O)c1ccc(F)cc1 | ? | 0 | 1 | -63 | ? | 112* | 12 | 71*
Cc1ccc(S(=O)(=O)N(C)C[C@@H]2OCCCC[C@H](C)Oc3ccc(NS(=O)(=O)c4ccc(Cl)cc4)cc3C(=O)N([C@@H](C)CO)C[C@H]2C)cc1 | 106* | 0 | 2 | -27 | 103* | 71 | -37 | -10
C[C@@H]1CN([C@H](C)CO)C(=O)c2cccc(NC(=O)c3nc4ccccc4s3)c2O[C@H]1CN(C)Cc1ccc(C(=O)O)cc1 | 31 | nt | 0 | -11 | nt | nt | nt | nt
COc1ccc(CN(C)C[C@@H]2Oc3ccc(NC(=O)Nc4ccccc4)cc3C(=O)N([C@H](C)CO)C[C@@H]2C)cc1 | 24 | -1 | -1 | 2 | nt | nt | nt | nt
CC(=O)N(C)C[C@@H]1[C@@H](c2ccc(-c3ccccc3)cc2)[C@H](CO)N1C(=O)C1CC1 | -24 | nt | 1 | 12 | nt | nt | nt | nt
CN(C)CCCNC(=O)C[C@@H]1CC[C@H]2[C@@H](COC[C@@H](O)CN2CC2CCCC2)O1 | 80 | nt | 0 | nt | nt | nt | nt | nt
CS(=O)(=O)N(CC(=O)Nc1cc(Cl)ccc1Oc1ccccc1)c1cc(Cl)ccc1Cl | nt | 0 | nt | nt | nt | nt | nt | nt
C[C@H]1CCCCO[C@H](CN(C)C(=O)Nc2cccc3ccccc23)[C@@H](C)CN([C@@H](C)CO)C(=O)c2cc(NS(=O)(=O)c3ccc(Cl)cc3)ccc2O1 | ? | nt | 0 | -66 | 97* | 119* | -26 | -10
C[C@H]1CN([C@@H](C)CO)S(=O)(=O)c2ccc(C#CCN(C)C)cc2O[C@H]1CN(C)C(=O)CC1CC1 | ? | 0 | 7 | 3 | 100* | 78 | 2 | 9
C[C@H](CO)N1C[C@H](C)[C@@H](CN(C)CC2CCCCC2)OCCCC[C@H](C)Oc2ccc(NC(=O)Nc3ccccc3)cc2C1=O | 93 | 1 | 0 | -60 | nt | nt | nt | nt
CCOC(=O)c1sc2ncn(CC(=O)Nc3cccc(Br)c3)c(=O)c2c1C | nt | 0 | nt | nt | nt | nt | nt | nt
C[C@H](CO)N1C[C@H](C)[C@@H](CN(C)C(=O)C2CCCCC2)Oc2cc(C#CC3CC3)ccc2S1(=O)=O | ? | nt | -2 | -9 | 105* | 71 | 18 | 43*
C[C@H]1CN([C@@H](C)CO)S(=O)(=O)c2ccc(C#Cc3ccccc3F)cc2O[C@H]1CN(C)C(=O)Cc1ccccc1 | 125* | 0 | -1 | -26 | 109* | 65 | 26 | 103*
O=C(c1ccc(F)cc1)N1CCCCN2[C@H](C1)[C@@H](c1ccc(-c3ccccc3)cc1)[C@@H]2CO | 67 | nt | 0 | -49 | nt | nt | nt | nt
CC(C)C#Cc1ccc([C@@H]2[C@@H](C#N)N(C(=O)C3CC3)[C@H]2CO)cc1 | 44 | nt | -1 | -9 | nt | nt | nt | nt
COc1cccc(NC(=O)N(C)C[C@H]2Oc3ncc(C#Cc4ccc(F)cc4)cc3C(=O)N([C@H](C)CO)C[C@@H]2C)c1 | 80 | -1 | -2 | -36 | nt | nt | nt | nt
CC(NS(=O)(=O)c1ccccc1)C(=O)Nc1ccc(Cl)c(C(F)(F)F)c1 (stereo unspecified) | nt | 0 | nt | nt | nt | nt | nt | nt
C[C@@H]1CN([C@@H](C)CO)C(=O)c2cc(C3=CCCC3)cnc2O[C@@H]1CN(C)Cc1ccccc1 | ? | -1 | -1 | -26 | ? | 36 | -11 | 17
O=C(C1CC1)N1CC[C@@H]2[C@@H](CO)Nc3ccc(-c4ccc(F)cc4)cc3[C@@H]21 | 84 | nt | 1 | 2 | nt | nt | nt | nt
SMILES | T cruzi growth-1 | IDH1 R132H inh | GASC1 inh | Pf Dd2 inh | T cruzi growth-2 | T cruzi growth-3 | 3T3 cytotox | NIH3T3 tox 2
Cc1ccc(NC(=O)c2c(NC(=O)CN3CCOCC3)sc3c2CCC3)c(C)c1 | nt | 0 | nt | nt | nt | nt | nt | nt
CN(C)CC#Cc1cccc(-c2nc(C(=O)NCCCN3CCOCC3)cc3c2[C@H](CCO)N(S(=O)C(C)(C)C)C3)c1 (stereo partly specified) | 105* | nt | nt | nt | 85 | 63 | -18 | -5
COc1ccccc1C1C(C(=O)c2sc(C)nc2C)C(=O)C(=O)N1CCCN1CCOCC1 (stereo unspecified) | nt | 0 | nt | nt | nt | nt | nt | nt
CC(=O)N(C)C[C@@H]1Oc2cc(C#CCN(C)C)ccc2S(=O)(=O)N([C@H](C)CO)C[C@H]1C | 67 | 1 | 17 | 14 | nt | nt | nt | nt
Cc1cc2nn(-c3ccc(C(C)C)cc3)nc2cc1NC(=O)COc1ccccc1[N+](=O)[O-] | nt | 1 | nt | nt | nt | nt | nt | nt
COc1ccc(S(=O)(=O)N(C)C[C@@H]2OCCCC[C@@H](C)Oc3ccc(N(C)C)cc3C(=O)N([C@H](C)CO)C[C@H]2C)cc1 | 76 | -1 | 13 | 2 | nt | nt | nt | nt
O=S1(=O)N=C(N(CCO)c2ccc(Cl)cc2)c2ccccc21 | nt | 0 | nt | nt | nt | nt | nt | nt
